Results on five compounds are retold here after ChEMBL document CHEMBL3286381 (J Med Chem, 2014).

Assay [1] addresses T1, Ectonucleoside triphosphate diphosphohydrolase 1 (Homo sapiens) (UniProt P49961).
T1 sequence (whole entry): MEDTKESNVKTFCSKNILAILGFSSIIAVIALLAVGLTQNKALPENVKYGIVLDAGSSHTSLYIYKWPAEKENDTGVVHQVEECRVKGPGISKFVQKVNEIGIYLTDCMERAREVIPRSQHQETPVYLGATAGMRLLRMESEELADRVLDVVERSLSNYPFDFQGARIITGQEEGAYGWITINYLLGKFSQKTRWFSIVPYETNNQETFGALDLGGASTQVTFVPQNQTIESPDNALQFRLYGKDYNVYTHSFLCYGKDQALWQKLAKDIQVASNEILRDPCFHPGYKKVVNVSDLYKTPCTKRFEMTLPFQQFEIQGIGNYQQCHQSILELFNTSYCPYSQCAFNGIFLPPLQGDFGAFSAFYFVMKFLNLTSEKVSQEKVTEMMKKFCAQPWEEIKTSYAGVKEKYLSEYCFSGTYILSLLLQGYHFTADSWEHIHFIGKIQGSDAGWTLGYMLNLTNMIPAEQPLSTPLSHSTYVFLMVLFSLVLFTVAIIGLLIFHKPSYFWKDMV
Description: Inhibition of human NTPDase-1 using ATP as substrate assessed as inorganic phosphate release at 100 uM after 15 mins relative to control. Summed up: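 Protein extracts are from COS-7 cells transiently transfected with human NTPDase1, 2, 3 or 8. Extract is preincubated for 3 min at 37 °C in Tris–Ringer buffer (pH 7.3). […] Three experiments in triplicate.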

The target in assay [2] is T2, Ectonucleotide pyrophosphatase/phosphodiesterase family member 1 (Homo sapiens, UniProt P22413).
T2 sequence (P22413 whole entry): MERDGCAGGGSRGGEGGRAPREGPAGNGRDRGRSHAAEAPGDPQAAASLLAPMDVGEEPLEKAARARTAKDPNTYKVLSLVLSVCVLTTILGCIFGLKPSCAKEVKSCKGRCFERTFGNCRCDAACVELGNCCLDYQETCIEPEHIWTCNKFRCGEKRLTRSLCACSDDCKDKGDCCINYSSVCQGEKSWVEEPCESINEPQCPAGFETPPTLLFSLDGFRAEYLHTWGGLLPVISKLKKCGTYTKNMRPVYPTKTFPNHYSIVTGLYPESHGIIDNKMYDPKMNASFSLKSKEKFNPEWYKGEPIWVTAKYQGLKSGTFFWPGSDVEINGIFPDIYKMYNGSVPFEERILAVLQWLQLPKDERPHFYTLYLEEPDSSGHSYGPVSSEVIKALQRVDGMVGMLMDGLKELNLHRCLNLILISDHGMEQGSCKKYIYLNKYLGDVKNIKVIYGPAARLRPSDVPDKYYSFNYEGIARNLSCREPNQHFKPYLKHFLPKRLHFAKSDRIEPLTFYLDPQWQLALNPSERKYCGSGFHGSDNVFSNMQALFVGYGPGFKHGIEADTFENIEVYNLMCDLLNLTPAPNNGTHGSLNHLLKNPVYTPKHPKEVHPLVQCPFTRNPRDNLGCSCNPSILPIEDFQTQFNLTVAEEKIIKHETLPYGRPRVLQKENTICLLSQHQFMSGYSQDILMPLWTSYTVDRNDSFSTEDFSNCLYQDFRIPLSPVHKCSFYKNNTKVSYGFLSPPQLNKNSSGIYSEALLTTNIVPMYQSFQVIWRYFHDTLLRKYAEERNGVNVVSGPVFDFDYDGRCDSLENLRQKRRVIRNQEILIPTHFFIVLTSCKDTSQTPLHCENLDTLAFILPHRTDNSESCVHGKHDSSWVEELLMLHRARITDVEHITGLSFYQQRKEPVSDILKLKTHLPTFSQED
The assay is described as follows: Mixed type inhibition of human NPP1 using pNP-TMP as substrate after 20 mins by Dixon and Cornish-Bowden method. Summed up:
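Human NPP1 (COS-7 lysate) is tested with pNP-TMP hydrolysis at 37 °C in pH 8.5 Tris buffer, reading p-nitrophenol at […]. Substrate is 25, 50 and 100 μM, and inhibitor is 0, 25, 50 and 100 μM. Inhibition type, Ki and Ki′ (EIS complex dissociation constant) come from Dixon and Cornish–Bowden plots of three independent experiments.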

In assay [3] the target is T3, P2Y purinoceptor 11 (Homo sapiens) (UniProt Q96G91).
T3 sequence (whole entry): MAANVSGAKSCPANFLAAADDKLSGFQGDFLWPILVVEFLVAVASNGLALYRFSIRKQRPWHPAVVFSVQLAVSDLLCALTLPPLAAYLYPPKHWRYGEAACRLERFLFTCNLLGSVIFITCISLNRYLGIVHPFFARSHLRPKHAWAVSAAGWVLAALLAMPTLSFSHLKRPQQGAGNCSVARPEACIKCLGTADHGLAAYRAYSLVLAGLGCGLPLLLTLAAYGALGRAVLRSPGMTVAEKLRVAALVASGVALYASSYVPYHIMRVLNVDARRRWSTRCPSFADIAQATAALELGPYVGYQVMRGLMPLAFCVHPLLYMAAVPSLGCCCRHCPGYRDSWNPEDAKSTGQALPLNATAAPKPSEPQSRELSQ
Description: Agonist activity at human P2Y11 receptor expressed in human 1321N1 cells assessed as increase of intracellular calcium level after 30 mins using fura-2 AM by fluorescence assay relative to ATP. The class given is functional, cell-based. For orientation: A change in cytosolic calcium serves as a functional read-out for many receptors and channels.

As a reminder, the inhibition is the drop in the measured response relative to a control, in per cent. The IC50 is the point on the concentration scale where inhibition reaches its midpoint. Read a low IC50 as inhibition by little substance. Usually Ki stands for a dissociation constant, usually derived from enzyme kinetics or from competition with a known ligand. Lower therefore signals higher affinity. Take `Nc1ncnc2c1ncn2[C@@H]1O[C@H](CO[P@](O)(=S)OP(=O)(O)CP(=O)(O)O)[C@@H](O)[C@H]1O`: the inhibition in assay [1] was 18.7%. Moreover, in assay [2], the IC50 was 16.3 µM and the Ki stood at 4.5 µM.

As for `Nc1ncnc2c1ncn2[C@@H]1O[C@H](CO[P@@](O)(=S)OP(=O)(O)CP(=O)(O)O)[C@@H](O)[C@H]1O`, the fold change (FC) in assay [3] amounted to 7.4. Moreover, the inhibition in assay [1] was 21.6%. In assay [2], this compound had an IC50 of 18.7 µM and a Ki of 1.3 µM.

As to `Nc1ncnc2c1ncn2[C@@H]1O[C@H](CO[P@](O)(=S)OP(=O)(O)C(Cl)(Cl)P(=O)(O)O)[C@@H](O)[C@H]1O`, in assay [1], the inhibition stood at 0.5%. In assay [2], this compound returned an IC50 of 0.6 µM and a Ki of 0.685 µM.

As for `Nc1ncnc2c1ncn2[C@@H]1O[C@H](COP(=O)(O)CP(=O)(O)OP(O)(O)=S)[C@@H](O)[C@H]1O`, in assay [3], the fold change (FC) turned out to be 6.7. Also, the inhibition in assay [1] amounted to 58.4%.

As for `Nc1ncnc2c1ncn2[C@@H]1O[C@H](CO[P@@](O)(=S)OP(=O)(O)C(Cl)(Cl)P(=O)(O)O)[C@@H](O)[C@H]1O`, the fold change (FC) in assay [3] came to 2.2. Besides, the inhibition in assay [1] was 0.5%. In assay [2], this compound returned an IC50 of 31.2 µM and a Ki of 15.2 µM.
